Measurements: the EternaBench riboswitch data

Test system: MS2 coat protein
Experiment: apparent Kd, MS2 coat protein; higher = weaker binding; RNA-MaP array; FMN 200 µM where present
In short: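 Designs were transcribed by stalled E. coli RNA polymerase on Illumina sequencing-chip clusters. They were titrated with SNAP-549-labelled MS2 coat protein from 0.7 or 1.5 nM, doubling to 3 µM, in 100 mM Tris-HCl pH 7.5, 80 mM KCl, 4 mM MgCl2, BSA, DTT, yeast tRNA and Tween-20, without and then with constant ligand. The apparent Kd is the median of filtered per-cluster fits after normalisation of green signal to red-channel RNA signal and control-cluster median Fmax.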

[1] = designed as: OFF switch for flavin mononucleotide, no ligand
[2] = ligand present: flavin mononucleotide, designed as: OFF switch for flavin mononucleotide
[3] = designed as: ON switch for flavin mononucleotide, no ligand
[4] = ligand present: flavin mononucleotide, designed as: ON switch for flavin mononucleotide

Sequence: CGCAACUCAGAUCUGUUAAACAUGAGGAUCACCCAUGUAUUGAGAAGGAGGAAGAAGAGAGAUUCCUAGGAUAUCAGAGUUGCG
- apparent Kd [1]: 6.62 nM
- apparent Kd [2]: 6.98 nM

Sequence: AAAUCACAUGAGGAUCACCCAUGUGAGGAUAUGAUACUAUGUACUUCGGUACAUAGUAUCAGAAGGCAUAUGGA
- apparent Kd [1]: 23 nM
- apparent Kd [2]: 35.9 nM

Sequence: GGUGCGUUUGUGAGGAUAUGCUGGUCCUUGGUUCGGCAGAAGGCACAUGAGGAUCACCCAUGUGGUGUCGCACC
- apparent Kd [1]: 94.6 nM
- apparent Kd [2]: 51.5 nM

Sequence: GCACUCAAGUUAGGAUAUGGAUCGGAAAACGAUCCAGAAGGAAUAUGGGAACAUGAGGAUCACCCAUGUUCCACAAACGAGUGC
- apparent Kd [3]: 40.9 nM
- apparent Kd [4]: 22.1 nM

Sequence: CCUCUGUAAGGAUAUACGGAGACGGCUGGAAUCAGUGGAAAGUAGAAGGUACAUGAGGAUCACCCAUGUGAGAC
- apparent Kd [1]: 21.1 nM
- apparent Kd [2]: 66.2 nM

Sequence: UGACUGAAGCAAGGAUAUUGAAAAGUUAACGUACAAGAAGGUGCUGUUUAUGUCUCUUUACAUGAGGAUCACCCAUGUUUUUAU
- apparent Kd [3]: 36.7 nM
- apparent Kd [4]: 23.2 nM

Sequence: UCUUGUGUUGAGGAUAUGCGCCGGCUCGCUGGCGCAGAAGGCGGCACAUGAGGAUCACCCAUGUCAGUUCGCGU
- apparent Kd [1]: 326 nM
- apparent Kd [2]: 78 nM

Sequence: GUCCUUUCUGAGGAUAUUAUUUUUUUCGAUUGAUAAGAAGGCAGUACAUGAGGAUCACCCAUGUGGGUUGUCUG
- apparent Kd [1]: 26.8 nM
- apparent Kd [2]: 28.3 nM

Sequence: UUACUCAUGUAAGGAUAUGCAGCUGAAACGGCUGCAGAAGGUACUAUAAUACAUGAGGAUCACCCAUGUAAAAUAAAUAAAGUU
- apparent Kd [3]: 24.1 nM
- apparent Kd [4]: 14.6 nM

Sequence: CCCAGUGCAUCAGGAUAUCCUCACAUGAGGAUCACCCAUGUAAUGAGCCGAGGAGAAGGGAUGUGAACUCCAGUUACCGAUCGU
- apparent Kd [3]: 267 nM
- apparent Kd [4]: 42.2 nM

Sequence: AUCAGCUCGUCAGGAUAUACGUCACUGCGUCAGCAGUGUGGUAAGAUCACAUGAGGAUCACCCAUGUAGAAGGGACGAGCUUAU
- apparent Kd [1]: 13.8 nM
- apparent Kd [2]: 260 nM

Sequence: UUAUCUCAUGAGAAGGACAUGAGGAUCACCCAUGUAGGAUAUCAUGGGUCAGUGGAAUUGAAUCUUCGGAUUCAAUUACUCUAC
- apparent Kd [3]: 60.6 nM
- apparent Kd [4]: 11.5 nM

Sequence: UGUCGGAGCAGAGGAUAUACAUGAGGAUCACCCAUGUAAUAAAGUGAAGCCUGGAAACAGGCAAUGUAGAAGGCUGCUCCGAUA
- apparent Kd [1]: 12 nM
- apparent Kd [2]: 88.6 nM

Sequence: AAAUAGGCAGGAUAUACAUGAAAAUUAAAAAAAAAAAAAAAACAUGAGGAUCACCCAUGUAGAAGGGUCAAAAA
- apparent Kd [1]: 97.5 nM
- apparent Kd [2]: 92.9 nM

Sequence: UUUUAGCUAGGAUAUACAUUUUUUUUAUUAUCCUCAUUAUUACAUGAGGAUCACCCAUGUAGAAGGAGCAUUUU
- apparent Kd [1]: 237 nM
- apparent Kd [2]: 313 nM

Sequence: GUGGCCUAGGCACAGGAUAUGUUUCUCGUAACAUGAGGAUCACCCAUGUGCCUUUGAGAUUUUAUGCAGAAGGGUGCACGCCACG
- apparent Kd [3]: 488 nM
- apparent Kd [4]: 24.3 nM

Sequence: UGUCCUUGAGGCUCGGACGUGUCGCCAGAAGGCAAUUUCUGACAUGAGGAUCACCCAUGUCCAAUUGAGGAUAUGGCUGCGAAG
- apparent Kd [3]: 27.2 nM
- apparent Kd [4]: 7.52 nM

Sequence: AUAGAAGACUAGAAGGAGGUUUAAUAAUAUUGUCGAGGUAUUGUUGAAUUUAGGAUAUGGGACAUGAGGAUCACCCAUGUUUUG
- apparent Kd [3]: 24 nM
- apparent Kd [4]: 16.2 nM

Sequence: UAAACAUGAGGAUCACCCAUGUAAUGAUCGGUUGAUGAAAGUGAGGAUAUACAAAAUUUUAUGGAGUAGAAGGCACUGGGUUCU
- apparent Kd [3]: 49.9 nM
- apparent Kd [4]: 40.3 nM

Sequence: GACAUACAUGAGGAUCACCCAUGUUCAGAAGGGCAAGGAUAUGUGUGGAAACCAUACUAUACAGAAGGUGUCUGUC
- apparent Kd [3]: 34.7 nM
- apparent Kd [4]: 20.3 nM

Sequence: GCCAUCGCAUGAGGAUAUGCUCGGGUUUCCCGAGCAGAAGGCAUGUCAUAAGACAUGAGGAUCACCCAUGUAGUUAAGAUGGCA
- apparent Kd [3]: 813 nM
- apparent Kd [4]: 35.9 nM

Sequence: CGAAAACCACAGAAGGCCCGGGACAUGAGGAUCACCCAUGUAGAAAGUGGGAGGAUAUGUGUACGCGGCGUGCUGACCUCGUGA
- apparent Kd [3]: 232 nM
- apparent Kd [4]: 27.4 nM

Sequence: UUCGUGCAGCUUUGCUGUACGCGUACAUGAGGAUCACCCAUGUAGGAUAUAGUAGGCAAAGCUUACUAGAAGGAUAUAGUGAUC
- apparent Kd [1]: 47.6 nM
- apparent Kd [2]: 47.3 nM
